Assay outcomes from PubChem BioAssay.
This is a sample that favours compounds with a hit; in the whole collection about 0.95% have one here.
CAL PDZ FP-1: untagged CAL PDZ binding inhibitors, primary screen, biochemical, fluorescence polarization, HTS. purified CAL PDZ, TMR-peptide fluorescence polarization, 1 h. inhibition, % at 24.9 µM. 0.92% of 300,000 active. AID 602252, 2012;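 active = mean inhibition of at least 30% with at least half of replicates also reaching 30%; inconclusive = no clear call, values can overlap the other calls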;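 note: 0% = DMSO neutral control and 100% = excess unlabeled competitor peptide PRC23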
PvdQ inh: P. aeruginosa PvdQ acylase inhibitors, primary screen, biochemical, fluorescence, plate reader and imaging, single point | purified PvdQ acylase | inhibition, % at 10 µM | 0.063% of 340,000 active | AID 488965, 2010; in the data active = inhibition above about 30%, passing the limit was not always enough; inconclusive = no clear call, values can overlap the other calls;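 note: 0% = vehicle neutral wells and 100% = reference inhibitor wells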
miR122 inh: miR-122 Renilla sensor signal increase in Huh7, primary screen, miR-122 inhibitor project, cell-based, single point, plate reader | Huh7 miR-122 Renilla luciferase sensor, 48 h; neutral wells = 0, positive control = 100 | activation (reporter increase), % at 12.5 µM | 0.3% of 340,000 active | AID 602342, 2012;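 active = mean replicate activation score at least 90 and every replicate individually at or above 90; inconclusive = only one of the two criteria met; inactive = neither criterion met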;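 note: higher luciferase means less miR-122 activity so hits act as miR-122 inhibitors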
CAL PDZ FP-2: CAL PDZ peptide-binding inhibitors, primary screen, biochemical, fluorescence polarization, Cer-tagged CAL PDZ, HTS; purified CAL PDZ, TMR-peptide fluorescence polarization, 1 h; inhibition, % at 20 µM; 0.02% of 330,000 active;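 active = highest replicate inhibition of at least 40%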;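 note: plate controls were DMSO neutral control wells for no effect and unlabeled competitor peptide control wells for full effect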
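Material: tagged CAL PDZ protein CerCALP, purified; buffer or medium: sodium phosphate/NaCl buffer pH 7.4 with TCEP, IgG, Thesit; also added: fluorescent TMR peptide probe; schedule: 1 h incubation at room temperature before polarization reading; technique: fluorescence polarization from S- and P-plane intensities, G-factor corrected; control set: unlabelled peptide and DMSO controls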
Active calls of the source: *; ? = inconclusive; / = no result shown; + = active, no number; [ ] = remark or other dose.

SMILES | CAL PDZ FP-1 | PvdQ inh | miR122 inh | CAL PDZ FP-2
O=C(Nc1ccccc1Oc1ccsc1C(=O)O)c1ccccc1 | 39* | -12 | / | -3
O=C(N=C1SC2CS(=O)(=O)CC2N1c1cccc(F)c1)C1CC1 (stereo not given) | 62* | -5 | -11 | 1
COc1ccccc1C(=O)NC(=O)Nc1c(C)cc(C)cc1C | 10 | -5 | / | -2
CCN1CC2=C(OC(N)=C(C#N)C2c2cccs2)/C(=C/c2cccs2)C1 (stereo not given) | 43* | -10 | -8 | 0
N#C/C(=C1/CCCCCN1)c1nc2ccccc2[nH]1 | -1 | 5 | 5 | -1
CCCc1cc(=O)oc2c3c(cc(OCC(=O)N4CCC[C@H]4C(=O)O)c12)OC(C)(C)CC3 | 43* | 0 | -1 | 0
O=[N+]([O-])c1ccc(NN=Cc2ccc(O)cc2O)nc1 | 48* | -8 | 9 | 3
Cc1ccc(S(=O)(=O)N(C)C[C@H]2Oc3c(NC(=O)c4cnccn4)cccc3C(=O)N([C@H](C)CO)C[C@@H]2C)cc1 | / | / | 9[16.7 µM] | /
Cn1c(N)c(C(=O)COC(=O)c2ccccn2)c(=O)n(C)c1=O | 3 | -7 | -7 | -1
Cc1cc(C)cc(CC(CC(=O)Nc2ccc(Cl)cc2)C(=O)O)c1 (stereo not given) | -4 | -17 | / | -1
COc1ccc(OCC(O)CN(C)C(=O)/C=C/c2cccc([N+](=O)[O-])c2)cc1 (stereo not given) | 86* | -9 | / | -2
N#Cc1c(NC(=O)c2ccccc2)sc2c1CCC2 | -5 | 1 | 111* | -2
CC(C)NC(=S)N1CCn2c(nc3ccccc32)C1 | / | -8 | 116* | 0
O=C(NNC(=O)c1cccs1)c1ccc(Cl)cc1 | -2 | -15 | / | -1
COC(=O)c1ccc(C(=O)Nc2ccc3nc(-c4ccncc4)[nH]c3c2)cc1 | 59* | -5 | -2 | -4
O=C(COc1ccc(F)cc1)Nc1ccc(S(=O)(=O)Nc2ncccn2)cc1 | -2 | -13 | / | 0
CCn1nnnc1SCC(=O)c1cc(OC)ccc1OC | 41* | -6 | -10 | 0
CSc1ncc(CN2CCN(C3CCCC3)C(CCO)C2)cn1 (stereo not given) | 31* | -16 | 6 | -3
CCOC(=O)c1cnc2nc(Cc3ccccc3)[nH]n2c1=O | / | -10 | 5 | 0
O=C1Nc2ccc([N+](=O)[O-])cc2OC1CCN1CCN(Cc2ccc3c(c2)OCO3)CC1 (stereo not given) | 8 | 16 | 153* | 0
Cc1ccn2c(Nc3ccccc3C)c(-c3ccccn3)nc2c1 | -2 | 2 | 18 | 0
C[C@H](CO)N1C[C@H](C)[C@@H](CN(C)Cc2ccc(Oc3ccccc3)cc2)Oc2c(NS(=O)(=O)c3ccc(Cl)cc3)cccc2C1=O | / | / | 24[16.7 µM] | /
COc1ccccc1-c1cc(C(=O)Nc2c(C)n(C)n(-c3ccccc3)c2=O)no1 | 6 | 1 | -1 | -3
Nc1nonc1-c1nc2ccccc2n1Cc1ccc(F)cc1Cl | + | -8 | 2 | -2
Cc1ccc(-n2nnnc2SCC(=O)N2c3ccccc3NC(=O)C2(C)C)cc1 | -1 | -6 | 160* | -1
SMILES | CAL PDZ FP-1 | PvdQ inh | miR122 inh | CAL PDZ FP-2
O=c1c2ccccc2cnn1Cc1n[nH]c(=S)n1-c1ccc(F)cc1 | -6 | 4 | / | -3
COc1ccc(S(=O)(=O)N2CCC(C(=O)N[C@H](C(=O)N3CCCC3)C(C)C)CC2)cc1 | 94* | -18 | -5 | 0
CC(C)(C)c1nc(SCC(=O)NC2CCCC2)c2ccccc2n1 | 0 | -3 | -2 | -2
C=CCn1c(SC2CCOC2=O)nc2sc(C)c(C)c2c1=O (stereo not given) | 49* | -16 | 4 | /
Cc1ccc(-n2cccn2)c(CN2CCCC(C(=O)c3ccc4c(c3)OCO4)C2)c1 (stereo not given) | -1 | 2 | / | -2
O=S(=O)(NC(=NCc1ccccc1)c1ccc(F)cc1)c1ccc(Cl)cc1 | / | -5 | 148* | 1
Cc1cccc2cc(C#N)c(NCCNS(=O)(=O)c3ccccc3)nc12 | -1 | -7 | / | -1
Cc1nnc(SCC(=O)NC(C)(C)C)n1NCc1ccc(N(C)C)cc1 | 74* | -8 | 11 | -4
CCCCN(CCCC)C(=O)/C=C/c1cccc([N+](=O)[O-])c1 | 0 | -16 | -1 | 0
CCN(C(=O)COC(=O)CSc1cc(C)c2ccccc2n1)c1ccccc1 | -7 | -9 | -6 | -2
CC(C)(C)NC(=O)C[C@H]1C[C@H](C(=O)N2CCCCC2)[C@@]2(C)c3[nH]c4cc(-c5ccco5)ccc4c3CCN2C1=O | 65* | -18 | -3 | 0
FC(F)(F)c1cccc(NC(=S)NCc2ccc(Cl)cc2)c1 | -6 | 0 | / | 0
COC(=O)N/N=C/c1cn(CCOc2ccccc2)c2ccccc12 | / | -16 | / | 1
COCCSc1nnc(NC(=O)Cc2ccc(OC)cc2)s1 | 49* | -3 | 0 | 0
COc1ccc(C)cc1NS(=O)(=O)c1ccc2c(c1)CCN2C(C)=O | 1 | -10 | 92* | 0
O=C(CN1CCN(Cc2ccccc2)CC1)N=Nc1c(O)[nH]c2ccccc12 | 2 | 2 | / | -3
CNC(=O)N(O)C1N(C)C(=O)N(CC(=O)OC)C1(C)C (stereo not given) | 0 | 10 | 6 | -1
CC(C)n1cnc2c(=S)nc[nH]c21 | -3 | -6 | / | 1
CCNC(=O)Nc1ccc2c(c1)C(=O)N(C)[C@H]1CC[C@H](CC(=O)NCc3cccc(F)c3)O[C@@H]1CO2 | / | / | -8[16.7 µM] | /
CCn1nc(C(=O)Nc2ccc(S(=O)(=O)Nc3nccs3)cc2)c2ccccc2c1=O | -4 | 9 | 93* | /
CCCCN(CC)CCNC(=O)Cn1cnc2sc(C)c(S(=O)(=O)N3CCOCC3)c2c1=O | -4 | -11 | -9 | 0
CC(C)c1ccc(/C=C/C(=O)CCC(=O)O)cc1 | 2 | -4 | 213* | 0
CC(C)(C)NC(=O)NC(=O)CN1CCCc2ccccc21 | 0 | -4 | 0 | -1
C[C@@H]1CN([C@@H](C)CO)C(=O)c2cc(NS(=O)(=O)c3cn(C)cn3)ccc2O[C@@H](C)CCCCO[C@@H]1CN(C)C(=O)Nc1ccc2c(c1)OCO2 | / | / | 21[16.7 µM] | /
O=C(CN1CCN(C(=O)C2CCCO2)CC1)Nc1ccc(Cl)cc1 (stereo not given) | 33* | -12 | -2 | -1
Cc1ccccc1NC(=O)Nc1ccc2c(c1)C(=O)N(C)[C@H]1CC[C@@H](CC(=O)NCC3CC3)O[C@H]1CO2 | / | / | 218*[16.7 µM] | /
